Laboratory results: ChEMBL document CHEMBL1240484, “New 4H-chromen-4-one and 2H-chromene derivatives as anti-picornavirus capsid-binders” (Bioorg Med Chem, 2010)

Experiments:
[1] = Cytotoxicity against human HeLa cells after 3 days by XTT assay; format: cell-based; settings: read-out: TC50
In short: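 HeLa cells seeded at 2 × 10³ per well with twofold compound dilutions from the maximum soluble concentration, quadruplicate wells, 37 °C in 5% CO2 for 3 days until controls were confluent. Morphology also scored microscopically. MNTC is the highest dose with no toxicity or growth reduction.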

[2] = Cytotoxicity against human HeLa cells assessed as maximum non-cytotoxic concentration after 3 days by XTT assay; format: cell-based
In short: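 HeLa cells seeded at 2 × 10³ per well with twofold compound dilutions from the maximum soluble concentration, quadruplicate wells, 37 °C in 5% CO2 for 3 days until controls were confluent. XTT added (final 0.15 mg/mL) for 4 h, absorbance read at 492 nm with 690 nm reference. Morphology also scored microscopically. […] MNTC is the highest dose with no toxicity or growth reduction.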

rhinovirus A1B = experiment: Antiviral activity against Human rhinovirus 1B infected in human HeLa cells after 3 days by plaque reduction assay; format: functional, organism-based; settings: for IC50: Rhinovirus A, 72 h
In short: (§1)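 HeLa monolayers infected with ATCC HRV 14 or 1B at about 100 plaques per well, 1 h adsorption at 33 °C. Inoculum removed, then plaque overlay with fourfold drug dilutions from the MNTC. Three days at 33 °C, neutral red (0.2 mg/mL, PBS pH 7.4) staining and plaque count, triplicate wells. IC50 from log dose vs % reduction relative to mock-treated control. Otherwise % inhibition at MNTC is reported.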

[3] = Therapeutic index, ratio of TC50 for human HeLa cells to IC50 for HRV 1B; format: cell-based; settings: read-out: TI
In short: (§2)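 Therapeutic index calculated as TC50 for HeLa cells (XTT, 3 days) divided by IC50 for plaque reduction of HRV 14 or HRV 1B in HeLa cells.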

rhinovirus B14 [4] = experiment: Antiviral activity against Human rhinovirus 14 infected in human HeLa cells after 3 days by plaque reduction assay; format: functional, organism-based; settings: for IC50: Rhinovirus B, 72 h; in short: as §1
rhinovirus B14 [5] = experiment: Antiviral activity against Human rhinovirus 14 infected in human HeLa cells at maximum non-cytotoxic concentration after 3 days by plaque reduction assay; format: functional; in short: as §1
[6] = Cytotoxicity against human Hep2 cells assessed as maximum non-cytotoxic concentration after 3 days by XTT assay; format: cell-based, HEp-2
In short: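 Hep-2 cells grown in high-glucose DMEM, seeded at 2 × 10³ per well with twofold dilutions from the maximum soluble concentration, quadruplicate wells, 3 days at 37 °C in 5% CO2. XTT (final 0.15 mg/mL) for 4 h, read at 492/690 nm, plus microscopic scoring. MNTC is the highest dose causing no toxic effect or growth reduction.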

Enterovirus A71 [7] = experiment: Antiviral activity against Human enterovirus 71 infected in human Hep2 cells after 2 days by plaque reduction assay; format: functional, organism-based; settings: for IC50: Enterovirus A, HEp-2, 48 h; for Activity: HEp-2
In short: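 Inoculum removed, then plaque overlay with fourfold drug dilutions starting from the MNTC. Two days at 37 °C, neutral red (0.2 mg/mL in PBS pH 7.4) staining, plaques counted, triplicate wells. IC50 taken from log dose vs % plaque reduction.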

Enterovirus A71 [8] = experiment: Antiviral activity against Human enterovirus 71 infected in human Hep2 cells at maximum non-cytotoxic concentration […] by plaque reduction assay; format: functional, HEp-2
[9] = Therapeutic index, ratio of TC50 for human HeLa cells to IC50 for HRV 14; format: cell-based; settings: read-out: TI; in short: as §2

SMILES	CC50 at 72 h [1] [µM]	MNTC at 72 h [2] [µM]	Activity (rhinovirus A1B)	IC50 (rhinovirus A1B) [µM]	selectivity ratio [3]	Activity (rhinovirus B14 [4])	IC50 (rhinovirus B14 [4]) [µM]	inhibition (INH) (rhinovirus B14 [5]) [%]	MNTC at 72 h [6] [µM]	IC50 (Enterovirus A71 [7]) [µM]	Activity (Enterovirus A71 [7])	inhibition (INH) (Enterovirus A71 [8]) [%]	selectivity ratio [9]
O=c1c(/C=C/c2ccc(Cl)cc2)coc2ccc(Cl)cc12	50	25	Dose-dependent effect	2.19	22.2	Dose-dependent effect	> 25	24.1	25	> 25	Dose-dependent effect	35.7	
O=c1c(/C=C/c2ccc(Cl)cc2)coc2ccccc12	50	25	Dose-dependent effect	4.54	11	Dose-dependent effect	5.52		25	> 25	Dose-dependent effect	21.6	9.06
C1=C(/C=C/C=C/c2ccccc2)COc2ccccc21	100	50	Dose-dependent effect	30.8	3.24	Dose-dependent effect	50		50	> 50	Dose-dependent effect	29.5	2
O=c1c(/C=C/C=C/c2ccc(Cl)cc2)coc2ccc(Cl)cc12	6.25	3.12	Dose-dependent effect	0.71	8.8	Dose-dependent effect	> 3.12	36.2	3.12	> 3.12	Dose-dependent effect	46.6	
O=c1c(/C=C/c2ccccc2)coc2ccccc12	> 200	> 200	Dose-dependent effect	3.12	> 64.2	Dose-dependent effect	4.36		50	> 50	Dose-dependent effect	34.6	> 45.9
O=c1c(/C=C/C=C/c2ccccc2)coc2ccc(Cl)cc12	100	50	Dose-dependent effect	1.6	62.5	Dose-dependent effect	> 50	48.3	50	> 50	Dose-dependent effect	46.7	
Clc1ccc(/C=C/C2=Cc3cc(Cl)ccc3OC2)cc1	50	25	Dose-dependent effect	7.13	7.01	Dose-dependent effect	8.28		12.5	> 12.5	Dose-dependent effect	46.6	6.04
Clc1ccc2c(c1)C=C(/C=C/C=C/c1ccccc1)CO2	25	12.5	Dose-dependent effect	6.27	3.99	Dose-dependent effect	> 12.5	37.2	12.5	> 12.5	Dose-dependent effect	25.4	
Clc1ccc(/C=C/C2=Cc3ccccc3OC2)cc1	100	50	Dose-dependent effect	0.4	250	Dose-dependent effect	18.4		50	> 50	Dose-dependent effect	49.7	5.44
O=c1c(/C=C/C=C/c2ccc(Cl)cc2)coc2ccccc12	50	25	Dose-dependent effect	4.09	12.2	Dose-dependent effect	4.07		25	> 25	Dose-dependent effect	49.1	12.3
O=c1c(/C=C/c2ccccc2)coc2ccc(Cl)cc12	50	25	Dose-dependent effect	3.22	15.5	Dose-dependent effect	> 25	33.1	25	> 25	Dose-dependent effect	37	
Clc1ccc2c(c1)C=C(/C=C/c1ccccc1)CO2	100	50	Dose-dependent effect	11.2	8.93	Dose-dependent effect	11.2		50	> 50	Dose-dependent effect	30.8	8.95
Clc1ccc(C2CCc3cc(Cl)ccc3O2)cc1 (configuration not stated)									10				
O=c1c(/C=C/C=C/c2ccccc2)coc2ccccc12	50	25	Dose-dependent effect	5.27	9.49	Dose-dependent effect	15		25	> 25	Dose-dependent effect	39.8	3.33
